Reference: ChEMBL document CHEMBL1629677, “A small-molecule dengue virus entry inhibitor” (Antimicrob Agents Chemother, 2009)
pEC50: −log10 of the molar value. Calls of active or inactive are those of the source. The calls are words filed in the database; no cut-off is given here.

How the values were obtained:
Dengue virus [1] = experiment: Antiviral activity against Dengue virus NGC infected in human A549 cells assessed as decrease in viral E protein production after 48 hrs by CFI assay; format: functional, organism-based; settings: A549, 48 h
Procedure, shortened: (§1)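 A549 or BHK21 cells at 2 x 10^4/well grown overnight, then infected at MOI 0.3 with compound dilutions for 1 h at 37°C. Inoculum replaced by medium with compound for 48 h. Methanol-fixed, probed with anti-E antibody 4G2 and HRP anti-mouse IgG, developed with TMB, absorbance at 450 nm. EC50 by nonlinear regression of mean absorbance vs log concentration.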

Dengue virus [2] = experiment: Antiviral activity against 0.0001 MOI Dengue virus NGC infected in Cricetinae BHK21 cells assessed as decrease in viral E protein production […] by plaque reduction assay; format: functional, organism-based; settings: BHK-21
[3] = Cytotoxicity against human A549 cells after 48 hrs by celltiter-glo luminescent cell viability assay; format: cell-based
Procedure, shortened: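 A549 cells plated and compound added as in the immunodetection assay, then incubated for 48 h. Viability by CellTiter-Glo luminescence relative to DMSO-treated cells, giving CC50.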

Dengue virus [4] = experiment: Antiviral activity against 25 MOI Dengue virus NGC infected in human A549 cells assessed as colocalized virus with endocytosed dextran by confocal microscopy; format: functional, organism-based
Procedure, shortened: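 A549 cells on coverslips (1 x 10^5/well) infected at MOI 0.3? no: MOI 25 with 5 µM compound for 7 h. Rhodamine-dextran 20 mg/ml added for 20 min at 37°C, then methanol fixation and anti-E 4G2 staining with FITC secondary. Examined by confocal microscopy.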

Dengue virus [5] = experiment: Antiviral activity against Dengue virus NGC infected in human A549 cells assessed as viral antigen expression at 0.2 microM; format: functional
Dengue virus [6] = experiment: Antiviral activity against Dengue virus NGC infected in human A549 cells assessed as change in endosomal pH at 0.2 microM by Lysosensor green DND189 accumulation assay; format: functional, organism-based
Procedure, shortened: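 A549 cells on coverslips exposed to compound or bafilomycin A1 in Ham's F-12 with 2% FBS for 4 h at 37°C; 0.9% DMSO as control. Stained with 0.5 µM Lysosensor green DND-189 for 2 min at room temperature, washed, and imaged live by fluorescence microscopy.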

Dengue virus [7] = experiment: Binding affinity to Dengue virus particles by liquid chromatography
Procedure, shortened: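 Dengue virus (6 x 10^7 PFU) incubated with 5 µM compound at room temperature for 30 min, then loaded onto a gel-filtration spin column and centrifuged. Eluate analysed by LC-MS/MS in multiple-reaction-monitoring mode. Compound without virus run as a control.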

dengue virus type 1 = experiment: Antiviral activity against DENV-1 isolate My97-10245 infected in Cricetinae BHK21 cells assessed as decrease in viral E protein production after 48 hrs by CFI assay; format: functional, organism-based; settings: isolate My97-10245, BHK-21, 48 h; procedure, shortened: as §1
dengue virus type 2 [8] = experiment: Antiviral activity against DENV-2 NGC infected in human A549 cells assessed as decrease in viral E protein production after 48 hrs by CFI assay; format: functional, organism-based; settings: A549, 48 h; procedure, shortened: as §1
dengue virus type 2 [9] = experiment: Antiviral activity against DENV-2 NGC infected in Cricetinae BHK21 cells assessed as decrease in viral E protein production after 48 hrs by CFI assay; format: functional, organism-based; settings: BHK-21, 48 h; procedure, shortened: as §1
dengue virus type 3 = experiment: Antiviral activity against DENV-3 isolate My99-21531 infected in Cricetinae BHK21 cells assessed as decrease in viral E protein production after 48 hrs by CFI assay; format: functional, organism-based; settings: isolate My99-21531, BHK-21, 48 h; procedure, shortened: as §1
dengue virus type 4 = experiment: Antiviral activity against DENV-4 isolate My01-22713 infected in Cricetinae BHK21 cells assessed as decrease in viral E protein production after 48 hrs by CFI assay; format: functional, organism-based; settings: isolate My01-22713, BHK-21, 48 h; procedure, shortened: as §1
Yellow fever virus = experiment: Antiviral activity against Yellow fever virus 17D infected in human A549 cells assessed as decrease in viral E protein production after 48 hrs by CFI assay; format: functional, cell-based; settings: A549, 48 h; procedure, shortened: as §1
[10] = Antiviral activity against Japanese encephalitis virus Nakayama infected in Cricetinae BHK21 cells assessed as decrease in viral E protein production after 48 hrs by CFI assay; format: functional, cell-based, Japanese encephalitis virus strain Nakayama; settings: BHK-21, 48 h; procedure, shortened: as §1
West Nile virus = experiment: Antiviral activity against West nile virus B956 infected in Cricetinae BHK21 cells assessed as decrease in viral E protein production after 48 hrs by CFI assay; format: functional, organism-based; settings: B956, BHK-21, 48 h; procedure, shortened: as §1
Dengue virus [11] = experiment: Antiviral activity against Dengue virus NGC infected in human A549 cells assessed as decrease in viral E protein production during early stage of virus life cucle by CFI assay; format: functional, organism-based; settings: TDE = time-dependent effect
Procedure, shortened: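 A549 cells infected at MOI 0.3 for 1 h at 37°C. Compound dilutions were present during infection only, after infection only, or throughout. Alternatively, a fixed concentration was added at 0–120 min after virus. E protein measured by immunodetection at 48 h. Duplicate wells in two experiments, or three independent experiments for the time course.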

Dengue virus [12] = experiment: Antiviral activity against 25 MOI Dengue virus NGC infected in human A549 cells assessed as inhibition of NS3 protein production by CFI assay; format: functional, organism-based
Procedure, shortened: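 A549 cells on coverslips infected at MOI 25 with or without compound for 7 h. Methanol-fixed and stained with anti-E 4G2 and anti-NS3 antibodies plus fluorescent secondaries, DAPI mounting. Immunofluorescence microscopy.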

Dengue virus [13] = experiment: Antiviral activity against Dengue virus NGC infected in human A549 cells assessed as colocalization of virus measured as E protin signal after 2 hrs by confocal microscopy; format: functional, organism-based
Procedure, shortened: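 Virus pre-incubated with biotinylated compound, then passed through a gel-filtration spin column. Eluate used to infect A549 cells on coverslips for 2 h at 37°C. Cells fixed in formaldehyde for 15 min, compound detected with streptavidin-FITC and virus with anti-E antibody. Confocal microscopy.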

SMILES	pEC50 (Dengue virus [1])	pEC50 (Dengue virus [2])	CC50 at 48 h [3] [nM]	also measured
CC1(C)CC(Nc2nccc(-c3ccc(-c4ccc(Cl)cc4)s3)n2)CC(C)(C)N1	6.57	6.49	> 20000	
Clc1ccc(-c2ccc(-c3nc(NCc4cccnc4)nc4ccccc34)s2)cc1	7.15	6.70	> 20000	Activity (Dengue virus [4]): Active; Activity (Dengue virus [5]): >50%; Activity (Dengue virus [6]): inactive; Activity (Dengue virus [7]): Active; pEC50 (dengue virus type 1): 6.97; pEC50 (dengue virus type 2 [8]): 6.92; pEC50 (dengue virus type 2 [9]): 7.17; pEC50 (dengue virus type 3): 6.30; pEC50 (dengue virus type 4): 6.48; pEC50 (Yellow fever virus): 6.33; pEC50 [10]: 5.85; pEC50 (West Nile virus): 6.25; Activity (Dengue virus [11]): tde; Activity (Dengue virus [12]): Active
Clc1ccc(-c2ccc(-c3ccnc(N4CCNCC4)n3)s2)cc1	7.05	7.39	> 20000	
O=C(CCCC[C@@H]1SC[C@H]2NC(=O)N[C@@H]12)NCCOCCOCCNc1nc(-c2ccc(-c3ccc(Cl)cc3)s2)c2ccccc2n1	6.63			Activity (Dengue virus [13]): inactive
CC(=O)c1cccc(-c2ccc(-c3ccnc(NC4CC(C)(C)NC(C)(C)C4)n3)s2)c1	6.05	6.52	> 20000	
CC(C)(N)/C=C/c1cccc(-c2ccc(-c3ccnc(NC4CC(C)(C)NC(C)(C)C4)n3)s2)n1	5.77	6.51	> 20000	
CC1(C)CC(Nc2nc(-c3ccc(-c4ccc(Cl)cc4)s3)c3ccccc3n2)CC(C)(C)N1	7.40	7.08	18600	
